Experimental data pooled from the literature.
Target: Ephrin type-A receptor 7 (EPHA7, Homo sapiens, UniProt Q15375)

SMILES	read-out	technique	concentration	remaining binding [%]
CN(c1nccc(-c2cnn3ncccc23)n1)C1CC1	binding	–	1 µM	100
O=C(c1ccc(Nc2ncc(Cl)c(-c3cc4ccccc4s3)n2)cc1)N1CCC(N2CCCC2)CC1	binding	competition with immobilised ligand	1 µM	49
COc1cnc(Nc2cccc(S(N)(=O)=O)c2)nc1N1CCN(c2ccccc2)CC1	binding	competition with immobilised ligand	1 µM	86
CN(CCCC(F)(F)F)c1nccc(-c2cnn3ncccc23)n1	binding	–	1 µM	96
O=C(NCCCN1CCOCC1)c1ccc(Nc2ncc(Cl)c(-c3ccc(Cl)s3)n2)cc1	binding	competition with immobilised ligand	1 µM	60
O=C1NC(c2ccccn2)Sc2ccccc21 (stereo not drawn)	cell-free assay	competition with immobilised ligand	1 µM	72
CN(C)c1nccc(-c2cnc3ncccn23)n1	binding	–	1 µM	68
O=C(Nc1cnc(Oc2ccc(F)cc2)nc1)N1CCc2ncccc2[C@@H]1c1ccc(F)cc1	cell-free assay	competition with immobilised ligand	1 µM	88
O=C(NCCCN1CCOCC1)c1ccc(Nc2nccc(-c3cc4ccccc4s3)n2)cc1	binding	competition with immobilised ligand	1 µM	100
C[C@@H]1CCN(c2nccc(-c3cnn4ncccc34)n2)C1	binding	–	1 µM	84
c1cncc(-c2cccc(Nc3nccc(NC4CCCCC4)n3)c2)c1	binding	competition with immobilised ligand	10 µM	100
C=CC(=O)N1CCC(C(=O)NCC(=O)N2CCN(c3nc(-c4cnc(N)nc4C(F)F)nc(N4CCOCC4)n3)CC2)CC1	binding	competition with immobilised ligand	1 µM	100
c1cnn2ncc(-c3ccnc(N4CCC45COC5)n3)c2c1	binding	–	1 µM	93
CN(C)C(=O)Cn1cc(-c2nc([C@@](C)(c3ccc(-c4cnc(N)nc4)cc3)C3CC3)no2)cn1	cell-free assay	competition with immobilised ligand	1 µM	98
CNC(=O)[C@@H]1CC[C@@H](n2c(-c3ccc4cnccc4c3)nc3ccc(C(=O)NCc4cccc(C(N)=O)c4)cc32)C1	binding	competition with immobilised ligand	1 µM	100
CS(=O)(=O)N1CCCC(NC(=O)[C@H](CCC2CCCCC2)NC(=O)c2ccc(CNc3ncnc4c3nnn4-c3ccccc3)cc2)C1 (stereo partly drawn)	cell-free assay	competition with immobilised ligand	0.1 µM	98
COc1ncc2cc3ccccc3nc2c1C#N	cell-free assay	competition with immobilised ligand	5 µM	95
CCOC(=O)c1cc2cc(-c3cc(C(=O)NCc4ccc(C(=O)O)cc4)nn3C)ccc2[nH]1	cell-free assay	competition with immobilised ligand	0.1 µM	97
O=C(NCC1CCOCC1)c1n[nH]cc1NC(=O)c1c(F)cccc1F	binding	competition with immobilised ligand	1 µM	97
Cc1cc(-n2nc(Cc3cc(F)cc(C(F)(F)F)c3)nc2C)ccc1C(N)=O	cell-free assay	competition with immobilised ligand	1 µM	98
N[C@@H]1CCN(c2nccc(-c3cnn4ncccc34)n2)C1	binding	–	1 µM	91
